TRPC4 PAM – TRPC4 (mouse) allosteric potentiation; AID 2227; actives 0.42% (n = 310,000); Q9QUQ5; B-score at 10 µM; HEK293 TRPC4beta/mu-opioid, DAMGO EC20, Fluo-4 Ca2+ flux; hits give high values;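 active = B-score of calcium response area above 5 SD of library B-scores, with initial fluorescence ratio within 5 SD of library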;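 also: B-score of integrated fluorescence ratio over time as area under calcium response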
TRPC6 inh – blocks the mouse TRPC6 cation channel; actives 1.1% (n = 310,000); AID 2553; B-score at 10 µM; HEK293-TRPC6, membrane potential dye, ACh-evoked depolarization; hits give low values;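 active = B-score under library mean minus 3 SD, initial fluorescence not abnormally high, positive integrated signal ratio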;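 also: B-score derived from integrated fluorescence ratio over the kinetic read; more negative B-score means stronger inhibition of depolarization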
Target sequence (Q61143 whole entry, looked up): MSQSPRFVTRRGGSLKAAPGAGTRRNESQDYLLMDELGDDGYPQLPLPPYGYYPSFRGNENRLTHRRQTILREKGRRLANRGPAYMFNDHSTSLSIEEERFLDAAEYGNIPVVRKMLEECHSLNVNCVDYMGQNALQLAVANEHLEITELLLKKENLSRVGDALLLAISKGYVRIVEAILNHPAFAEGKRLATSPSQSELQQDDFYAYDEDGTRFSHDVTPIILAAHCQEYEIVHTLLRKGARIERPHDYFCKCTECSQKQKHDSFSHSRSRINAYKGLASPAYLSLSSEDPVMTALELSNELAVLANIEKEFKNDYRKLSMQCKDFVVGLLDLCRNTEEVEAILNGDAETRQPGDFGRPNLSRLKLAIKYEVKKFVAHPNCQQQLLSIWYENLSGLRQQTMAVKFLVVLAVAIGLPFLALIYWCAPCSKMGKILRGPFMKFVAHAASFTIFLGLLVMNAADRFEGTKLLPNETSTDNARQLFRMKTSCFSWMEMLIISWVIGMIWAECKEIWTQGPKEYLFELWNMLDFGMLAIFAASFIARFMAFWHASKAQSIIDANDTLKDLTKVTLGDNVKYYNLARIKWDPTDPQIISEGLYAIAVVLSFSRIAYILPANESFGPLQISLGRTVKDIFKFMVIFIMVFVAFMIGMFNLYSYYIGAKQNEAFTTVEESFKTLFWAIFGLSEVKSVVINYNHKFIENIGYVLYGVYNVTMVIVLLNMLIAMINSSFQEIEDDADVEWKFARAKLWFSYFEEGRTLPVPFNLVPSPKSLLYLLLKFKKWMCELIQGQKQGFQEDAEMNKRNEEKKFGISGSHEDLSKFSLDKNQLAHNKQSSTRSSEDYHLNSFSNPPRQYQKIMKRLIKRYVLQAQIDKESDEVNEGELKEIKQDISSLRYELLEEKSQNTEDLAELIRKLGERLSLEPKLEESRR
TRPC4 agonist – opens the mouse TRPC4 cation channel; Q9QUQ5; HEK293 TRPC4beta/mu-opioid, Fluo4 calcium fluorescence; hits give high values; B-score at 10 µM; actives 0.49% (n = 310,000);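 active = B-score above 5 SD of library B-scores, and initial fluorescence ratio not above library mean plus 5 SD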;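 also: positive B-score marks a calcium rise read as TRPC4 activation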
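Incubation: 45 min room-temperature Fluo4 loading, 110 s read / System: HEK293 cells stably co-expressing mouse TRPC4beta and mu-opioid receptor / Signal: Fluo4 fluorescence, kinetic / Control set: buffer (low) and maximal DAMGO (high) / Measure: integrated baseline-normalised fluorescence ratio, converted to per-well B score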
TRPC6 act – activators of mouse TRPC6 channel; Q61143; HEK293-TRPC6 membrane potential dye fluorescence; hits give high values; B-score at 10 µM; actives 0.13% (n = 310,000);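 active = B-score of the integrated fluorescence ratio above library mean plus 3 SD, and starting fluorescence ratio within library mean plus 5 SD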;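 also: higher score means more depolarization so channel activation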
TRPC4 block – blocks the mouse TRPC4 cation channel. Q9QUQ5. actives 0.39% (n = 300,000). B-score at 10 µM. HEK293 TRPC4beta/mu-opioid, DAMGO-evoked Fluo4 calcium flux; hits give low values. AID 2247;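 active = B-score over 3 SD under the library average, no early fluorescence shift, positive overall ratio signal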
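Assay system: TRPC4beta/mu-opioid receptor HEK293 cell line; compound dosing: single concentration per test compound; detection: Fluo4 Ca2+ flux fluorescence; evaluation: per-well B score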
Numbers without * were called inactive; i = inactive; . = no result shown. The list is not random: actives were taken first. Their share in the collection is about 2.3%.

SMILES	TRPC4 PAM	TRPC6 inh	TRPC4 agonist	TRPC6 act	TRPC4 block
CCSc1nc2sc3c(c2c2nnc(SCC(=O)NCc4ccco4)n12)CCCC3	i	i	i	i	i
O=C([O-])c1cc(-c2ccccc2)cc(-c2ccccc2)[n+]1Cc1ccccc1	i	-5.4*	i	i	i
c1ccc(-c2nc(NCC3CCCO3)c3ccccc3n2)nc1 (centres undefined)	i	i	i	i	i
Cc1ccc(C2=NC(C(F)(F)F)(C(F)(F)F)c3c(n(-c4ccc(F)cc4)c(=O)[nH]c3=O)N2)cc1	12*	i	i	i	i
COc1ccc(C(CCN(Cc2ccc(OC)c(OC)c2)C(C)=O)C(C)C)cc1 (centres undefined)	i	i	i	i	i
COC(=O)c1ccc2nc(C)cc(Nc3ccc(N(C)C)cc3)c2c1	i	i	i	i	i
CCOC(=O)C1(Cc2cccc(OC)c2)CCN(Cc2cccnc2)CC1	i	i	i	i	i
CCCCCCCCCC(=O)N[C@H](CN1CCOCC1)[C@H](O)c1ccccc1	i	i	i	i	i
COCCn1c(C)cc(C(=O)COC(=O)c2ccc(Cl)c(S(N)(=O)=O)c2)c1C	i	i	i	i	i
O=C(CC1C(=O)NCCN1CC1CCCCC1)NCCc1ccc(F)cc1 (centres undefined)	i	i	51*	i	i
O=C(NNC(=O)[C@H]1CC=CC[C@H]1C(=O)O)c1ccc(Cl)cc1Cl	i	i	i	i	i
Cc1nc(CS(=O)(=O)c2ccccn2)sc1C(=O)NNC(=O)c1ccc(Cl)cc1	i	i	i	i	i
Cc1cccc(N(Cc2ccccc2)C(=O)c2ccc(CS(C)(=O)=O)cc2)c1	i	i	i	i	i
CCOC(=O)C1(Cc2cccc(OC)c2)CCN(Cc2ccc(OC)c(OC)c2)CC1	i	i	i	i	i
COc1ccc(CN2CC[C@H]3C=CC[C@@H](C(=O)NCCc4ccccc4)[C@H]3C2=O)cc1OC	i	i	i	i	.
CCOC(=O)C1(CCOc2ccccc2)CCN(Cc2ccc(COC)o2)CC1	i	i	i	i	i
COc1ccc(OCC(=O)N2c3ccc(C)cc3C3CN(C)CCC32)cc1 (centres undefined)	i	i	i	i	i
CN(C)C(CNC(=S)Nc1ccccc1Cl)c1cccnc1 (centres undefined)	i	i	104*	i	i
Cc1cccc2sc(N(CCN(C)C)C(=O)c3cc(Cl)sc3Cl)nc12	12*	i	i	i	i
CC(=O)Oc1cc2oc(=O)cc(C)c2cc1Cl	i	i	i	i	i
COc1cc(NC(=O)CSc2ncnc3sc4c(c23)CCC(C)C4)c(C(=O)O)cc1OC (centres undefined)	i	i	i	i	-6*
CC1CC(C)CN(CCCOc2ccccc2[N+](=O)[O-])C1 (centres undefined)	i	i	48*	i	i
Cc1cc2c(cc1S(=O)(=O)CCC(=O)N(C)Cc1ccccc1)OCC(=O)N2	i	i	i	i	i
CN1CCC(=O)N([C@H](CSc2ccc(Br)cc2)Cc2ccccc2)CC1	i	i	79*	i	i
O=C(Nc1cccc(Cl)c1)NC1CCN(C2CCCCC2)C1 (centres undefined)	i	i	46*	i	i
SMILES	TRPC4 PAM	TRPC6 inh	TRPC4 agonist	TRPC6 act	TRPC4 block
COC(=O)NCC(c1ccc2c(c1)OCO2)N1CCN(c2ccccc2)CC1 (centres undefined)	i	i	169*	i	i
Cc1ccsc1C(=O)OCC(=O)NCCNC(=O)COC(=O)c1sccc1C	i	i	i	i	-7*
O=C(c1ccc(S(=O)(=O)N2CCCC2)cc1)N1CCN(S(=O)(=O)c2cccc(F)c2)CC1	i	i	i	i	i
COc1ccc(Cl)cc1C(=O)Nc1ccccc1N1CCN(C)CC1	i	i	126*	i	i
O=C(CCN1CCN2CCCC2C1)N1c2ccccc2Sc2ccc(Cl)cc21 (centres undefined)	i	i	i	i	i
Nc1ccc(Sc2ccc([N+](=O)[O-])cc2)cc1	i	i	i	i	-6*
C=CCNC(=O)c1ccc([N+](=O)[O-])c(Cl)c1	i	i	i	i	i
CCOC(=O)C1(CCCc2ccccc2)CCN(Cc2cn(CC)nc2C)CC1	i	i	124*	i	i
Cn1cc(CN2CCC(n3nccc3NC(=O)CCOc3ccccc3)CC2)cn1	i	i	i	i	i
CCCCN(C)C(=O)Cn1ncc2c3ccccc3n(CCC)c2c1=O	21*	i	i	i	i
COc1cc([N+](=O)[O-])cc(/C=C2/SC(=S)N(Cc3ccccc3)C2=O)c1O	i	-6.3*	i	i	i
CCCCN1C2=NCCCN2c2ccccc21	i	i	i	i	i
CCOC(=O)c1cc2c(=O)n3ccccc3nc2n(C(C)C)c1=NC(=O)c1c(-c2ccccc2Cl)noc1C	i	i	i	i	-8*
CCN(CCCNS(=O)(=O)c1cc(-c2cc(C)no2)ccc1C)Cc1ccccc1	i	i	175*	i	i
COc1cc2nc(Nc3ccc(C)c(Cl)c3)nc(N)c2cc1OC	i	i	i	i	i
C=CCOc1ccc(C2CC(C)=NN2c2ccccc2)cc1 (centres undefined)	i	i	i	i	-8*
CCc1ccc(C(=O)NNC(=O)CCN2CCN(Cc3ccccc3)CC2)cc1	12*	i	i	i	i
CC(OC(=O)CN1C(=O)c2ccccc2C1=O)C(=O)NC1CCCCC1 (centres undefined)	i	i	i	i	i
CC(C)(C)[C@]1(O)CCN2C[C@H]3c4ccccc4CCc4cccc(c43)[C@@H]2C1	i	i	61*	i	i
O=C(O)/C=C\C(=O)Nc1ccc(N2CCN(c3ccc(Cl)c(Cl)c3)CC2)cc1	i	i	i	i	-6*
O=C(NNC(=S)NC(=O)c1ccccc1[N+](=O)[O-])c1ccccc1Cl	i	i	i	i	i
Fc1ccc(CN2CCC(Cc3ccccc3)CC2)cc1F	i	i	i	i	-6*

Assay outcomes from PubChem.
